Test results reported in ChEMBL document CHEMBL4823313 (Bioorg Med Chem, 2021).

How the values were obtained:
[1] = system: SARS-CoV-2; test: (§1) Antiviral activity against SARS-CoV-2 nCoV-2019BetaCoV/Wuhan/WIV04/ infected in African green monkey Vero E6 cells assessed as inhibition of viral replication at 5 uM when host cells were pretreated for 1 hr followed by viral infection then followed by removal of infected supernatant and subsequent culture addition with fresh compounds and measured after 24 hrs by qRT-PCR method relative to control; format: functional; settings: Severe acute respiratory syndrome coronavirus 2, nCoV-2019BetaCoV/Wuhan/WIV04/, Vero C1008, time 25 hrs
[2] = system: SARS-CoV-2; test: as §1, with “replication” for “replication at 5 uM”, “method” for “method relative to control”; format: functional, organism-based; settings: Severe acute respiratory syndrome coronavirus 2, nCoV-2019BetaCoV/Wuhan/WIV04/, Vero C1008
[3] = system: Vero C1008; test: Cytotoxicity against African green monkey Vero E6 cells by CCK8 assay; format: cell-based; settings: chlorocebus sabaeus
How it was run: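 Vero E6 cell viability was read by CCK-8 colorimetric assay.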

[4] = system: SARS-CoV-2; test: as §1, with “10” for “5”; format: functional; settings: Severe acute respiratory syndrome coronavirus 2, nCoV-2019BetaCoV/Wuhan/WIV04/, Vero C1008, time 25 hrs
[5] = Stability of compound in stimulated intestinal fluid assessed as parent compound remaining measured after 4 hrs by HPLC analysis; format: ADME; settings: simulated intestinal fluid, read-out: Stabilty
How it was run: (§2)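 Compound solution was diluted into artificial gastric or intestinal juice and incubated at 37 °C. Samples were taken at 0, 1, 2, 3, 4, 6 and 24 h and quenched with ice-cold acetonitrile. After centrifugation, supernatants were analysed by HPLC.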

[6] = Stability of compound in stimulated gastric fluid incubated for 24 hrs by HPLC analysis; format: ADME; settings: simulated gi fluid; how it was run: as §2
[7] = Half life in CD-1 mouse at 25 mg/kg, iv by LC-MS/MS analysis; format: ADME, organism-based; settings: in vivo; for half-life: CD-1, mouse
How it was run: (§3)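 Mice were fasted 12 h. Dosing was 50 mg/Kg orally or 25 mg/Kg intravenously, in DMSO-ethanol-PEG300-saline (5/5/40/50, v/v/v/v). Blood was drawn from the femoral vein into heparinized tubes at several post-dose times, and analytes were measured by LC-MS/MS.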

[8] = Half life in CD-1 mouse at 50 mg/kg, po by LC-MS/MS analysis; format: ADME, organism-based; settings: in vivo; how it was run: as §3
[9] = AUClast in CD-1 mouse at 25 mg/kg, iv by LC-MS/MS analysis; format: ADME, organism-based; parameters: route intravenous, time 0 - last, dose 25 mg/kg; settings: in vivo; how it was run: as §3
[10] = AUClast in CD-1 mouse at 50 mg/kg, po by LC-MS/MS analysis; format: ADME, organism-based; parameters: route oral, time 0 - last, dose 50 mg/kg; settings: in vivo; how it was run: as §3
[11] = Oral bioavailability in CD-1 mouse at 50 mg/kg by LC-MS/MS analysis; format: ADME, organism-based; settings: in vivo; how it was run: as §3
[12] = Cmax in CD-1 mouse at 50 mg/kg, po by LC-MS/MS analysis; format: ADME, organism-based; parameters: route oral, dose 50 mg/kg; settings: in vivo; how it was run: as §3
[13] = Observed MRT infinity in CD-1 mouse at 50 mg/kg, po by LC-MS/MS analysis; format: ADME, organism-based; settings: in vivo; how it was run: as §3
[14] = Observed MRT infinity in CD-1 mouse at 25 mg/kg, iv by LC-MS/MS analysis; format: ADME, organism-based; settings: in vivo; for MRT inf: CD-1, mouse; how it was run: as §3
[15] = Observed volume of distribution at steady state in CD-1 mouse at 25 mg/kg, iv by LC-MS/MS analysis; format: ADME, organism-based; settings: in vivo; for Vd: CD-1, mouse, read-out: Vdss; how it was run: as §3
[16] = Tmax in CD-1 mouse at 50 mg/kg, po by LC-MS/MS analysis; format: ADME, organism-based; settings: in vivo; how it was run: as §3
[17] = Acute toxicity in ICR mouse assessed as effect on body weight at 100 to 1000 mg/kg, po via gavage and measured after 7 days; format: organism-based; settings: in vivo, 168 h, dose 100-1000 mg/kg, time 7 day
How it was run: (§4)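 Male ICR mice (28–36 g), 3 per group, were fasted 16 h. Each got one oral gavage dose of 50, 100, 200, 500 or 1000 mg/kg in 5% DMSO, 5% Solution Hs15 and 90% saline. Clinical signs, body weight and food consumption were followed for 7 days, and animals were sacrificed on day 8.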

[18] = Acute toxicity in po dosed ICR mouse assessed as maximum tolerated dose measured after 7 days; format: organism-based; settings: in vivo, time 7 day; how it was run: as §4
[19] = Acute toxicity in ICR mouse assessed as effect on organ weight at 100 to 1000 mg/kg, po via gavage and measured after 7 days; format: organism-based; settings: in vivo, 168 h, dose 100-1000 mg/kg, time 7 day

Nc1ncnn2c([C@@H]3O[C@H](CO)[C@@H](O)[C@H]3F)ccc12
inhibition at 5 µM [1]: < 10%

CCC(CC)COC(=O)[C@H](C)N[P@](=O)(OC[C@H]1O[C@@](C#N)(c2ccc3c(N)ncnn23)[C@H](O)[C@@H]1O)Oc1ccccc1
EC50 [2]: 2000 nM | inhibition at 5 µM [1]: 65%

Nc1ncnn2c([C@@H]3O[C@H](CO)[C@@H](O)[C@H]3O)ccc12
Activity [3]: Toxic

N#C[C@@]1(c2cc(F)c3c(N)ncnn23)O[C@H](CO)[C@@H](O)[C@H]1O
EC50 [2]: 3300 nM | inhibition at 5 µM [1]: 80% | inhibition at 10 µM [4]: 97%

CC(=O)[C@@]1(c2ccc3c(N)ncnn23)O[C@H](CO)[C@@H](O)[C@H]1O
inhibition at 5 µM [1]: < 10%

CCCCCOC(=O)Nc1ncnn2c([C@]3(C#N)O[C@H](CO)[C@@H](O)[C@H]3O)ccc12
inhibition at 10 µM [4]: 65%

CC(C)C(=O)O[C@H]1[C@@H](OC(=O)C(C)C)[C@](C#N)(c2ccc3c(N)ncnn23)O[C@@H]1CO
inhibition at 5 µM [1]: 99%

Nc1ncnn2c([C@]3(CO)O[C@H](CO)[C@@H](O)[C@H]3O)ccc12
inhibition at 5 µM [1]: < 10%

N#C[C@@]1(c2cc(I)c3c(N)ncnn23)O[C@H](CO)[C@@H](O)[C@H]1O
inhibition at 5 µM [1]: < 10%

CC(C)[C@H](N)C(=O)OC[C@H]1O[C@@](C#N)(c2ccc3c(N)ncnn23)[C@H](O)[C@@H]1O
remaining at 4 h [5]: 9% | Stabilty [6]: Stable

OC[C@H]1O[C@@H](c2ccc3c(NO)ncnn23)[C@H](O)[C@@H]1O
inhibition at 5 µM [1]: < 10%

CC(C)C(=O)OC[C@H]1O[C@@](C#N)(c2ccc3c(N)ncnn23)[C@H](O)[C@@H]1OC(=O)C(C)C
inhibition at 5 µM [1]: 99%

N#Cc1cc([C@]2(C#N)O[C@H](CO)[C@@H](O)[C@H]2O)n2ncnc(N)c12
inhibition at 5 µM [1]: < 10%

CO[C@@H]1[C@H](O)[C@@H](CO)O[C@@]1(C#N)c1ccc2c(N)ncnn12
inhibition at 5 µM [1]: < 10%

Br.CC(C)C(=O)OC[C@H]1O[C@@](C#N)(c2ccc3c(N)ncnn23)[C@H](OC(=O)C(C)C)[C@@H]1OC(=O)C(C)C
half-life [7]: 2.48 h | half-life [8]: 2.71 h | AUC(0-t) [9]: 3600 ng·h/mL | AUC(0-t) [10]: 7110 ng·h/mL

C=C(C)[C@@]1(c2ccc3c(N)ncnn23)O[C@H](CO)[C@@H](O)[C@H]1O
inhibition at 5 µM [1]: < 10%

NC(=O)[C@@]1(c2ccc3c(N)ncnn23)O[C@H](CO)[C@@H](O)[C@H]1O
inhibition at 5 µM [1]: < 10%

CC(C)[C@H](N)C(=O)O[C@H]1[C@@H](O)[C@](C#N)(c2ccc3c(N)ncnn23)O[C@@H]1CO.Cl.Cl
EC50 [2]: 110 nM | t1/2 ([7]; mouse, 25 mg/kg): 0.61 h | remaining at 4 h [5]: 34% | F [11]: 27.5% | Cmax [12]: 1510 ng/mL | inhibition at 5 µM [1]: 99% | MRT inf [13]: 2.76 h | half-life [8]: 1.72 h | MRT ([14]; mouse, 25 mg/kg): 0.78 h | Vdss ([15]; mouse, 25 mg/kg): 3.86 L/kg | Stabilty [6]: Stable | AUC(0-t) [9]: 5420 ng·h/mL | AUC(0-t) [10]: 2980 ng·h/mL | Tmax [16]: 0.83 h

CC(C)C(=O)O[C@H]1[C@@H](O)[C@](C#N)(c2ccc3c(N)ncnn23)O[C@@H]1CO
EC50 [2]: 250 nM | half-life [7]: 0.83 h | remaining at 4 h [5]: 100% | F [11]: 71.6% | Cmax [12]: 7880 ng/mL | inhibition at 5 µM [1]: 99% | MRT inf [13]: 1.82 h | half-life [8]: 1.11 h | MRT inf [14]: 1.07 h | Vd [15]: 2.59 L/kg | Stabilty [6]: Stable | AUC(0-t) [9]: 10200 ng·h/mL | AUC(0-t) [10]: 14600 ng·h/mL | Tmax [16]: 0.33 h

N#C[C@@]1(c2ccc3c(O)ncnn23)O[C@H](CO)[C@@H](O)[C@H]1O
inhibition at 5 µM [1]: < 10%

Nc1ncnn2c([C@@H]3O[C@H](CO)[C@@H](O)C3(F)F)ccc12
inhibition at 5 µM [1]: < 10%

CCC(CC)COC(=O)[C@H](C)N[P@](=O)(OC[C@H]1O[C@@](C#N)(c2cc(F)c3c(N)ncnn23)[C@H](O)[C@@H]1O)Oc1ccccc1
inhibition at 10 µM [4]: 82%

N#C[C@@]1(c2cc(Cl)c3c(N)ncnn23)O[C@H](CO)[C@@H](O)[C@H]1O
inhibition at 5 µM [1]: < 10%

N#C/C=C/[C@@]1(c2ccc3c(N)ncnn23)O[C@H](CO)[C@@H](O)[C@H]1O
inhibition at 5 µM [1]: < 10%

N#C[C@@]1(c2ccc3c(N)ncnn23)O[C@H](CO)[C@@H](O)[C@H]1O [GS-441524]
EC50 [2]: 480 nM | inhibition at 5 µM [1]: 99%

CC(C)C(=O)OC[C@H]1O[C@@](C#N)(c2ccc3c(N)ncnn23)[C@H](O)[C@@H]1O [OBELDESIVIR]
EC50 [2]: 230 nM | half-life [7]: 4.77 h | remaining at 4 h [5]: 2% | Activity [17]: Non-Toxic | F [11]: 86.6% | Cmax [12]: 6680 ng/mL | inhibition at 5 µM [1]: 99% | MRT inf [13]: 2.16 h | half-life [8]: 2.46 h | MTD at 168 h [18]: 1000 mg/kg | MRT inf [14]: 1.33 h | Vd [15]: 4.17 L/kg | Stabilty [6]: Stable | AUC(0-t) [9]: 7980 ng·h/mL | Activity [19]: Non-Toxic | AUC(0-t) [10]: 13800 ng·h/mL | Tmax [16]: 0.42 h
